From ChEMBL document CHEMBL1138555, “N-acylated and N,N'-diacylated imidazolidine-2-thione derivatives and N,N'-diacylated tetrahydropyrimidine-2(1H)-thione analogues: synthesis and antiproliferative activity” (Eur J Med Chem, 2009)

Legend:
SK-MEL-28 = assay: Growth inhibition of human SK-MEL-28 cells after 48 hrs by sulforhodamine B assay; type: functional; conditions: SK-MEL-28, 48 h
Summary of the method: (§1)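 NCI screen panel. Five 10-fold concentrations from 10^-4 to 10^-8 M. Exposure for the last 48 h of a 72 h incubation. Growth estimated by sulforhodamine B protein assay. GI50 is the concentration giving 50% growth inhibition. Where that level was not reached or was exceeded, the value is given as above or below the highest or lowest concentration tested.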

SK-OV-3 = assay: Growth inhibition of human SKOV3 cells after 48 hrs by sulforhodamine B assay; type: functional; conditions: SK-OV-3, 48 h; summary of the method: as §1
EKVX = assay: Growth inhibition of human EKVX cells after 48 hrs by sulforhodamine B assay; type: functional; summary of the method: as §1
TK-10 = assay: Growth inhibition of human TK10 cells after 48 hrs by sulforhodamine B assay; type: functional; conditions: TK-10, 48 h
Summary of the method: (§2)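 NCI in vitro panel screen. Compounds tested at five 10-fold dilutions, 10^-4 to 10^-8 M. Cells in 96-well plates were exposed for the last 48 h of a 72 h incubation. Viability/growth was read by sulforhodamine B protein assay. GI50 is the concentration giving 50% growth inhibition. Values beyond the tested range are reported as greater or less than the maximum or minimum concentration.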

Malme-3M = assay: Growth inhibition of human MALME-3M cells after 48 hrs by sulforhodamine B assay; type: functional; summary of the method: as §1
MOLT-4 = assay: Growth inhibition of human MOLT4 cells after 48 hrs by sulforhodamine B assay; type: functional; conditions: MOLT-4, 48 h; summary of the method: as §1
CAKI-1 = assay: Growth inhibition of human Caki1 cells after 48 hrs by sulforhodamine B assay; type: functional; conditions: CAKI-1, 48 h; summary of the method: as §1
HOP-92 = assay: Growth inhibition of human HOP92 cells after 48 hrs by sulforhodamine B assay; type: functional; conditions: HOP-92, 48 h; summary of the method: as §1
UO-31 = assay: Growth inhibition of human UO31 cells after 48 hrs by sulforhodamine B assay; type: functional; conditions: UO-31, 48 h; summary of the method: as §2
HCT-116 = assay: Growth inhibition of human HCT116 cells after 48 hrs by sulforhodamine B assay; type: functional; conditions: HCT-116, 48 h; summary of the method: as §1
NCI-H322M = assay: Growth inhibition of human NCI-H322M cells after 48 hrs by sulforhodamine B assay; type: functional; summary of the method: as §1
SW-620 = assay: Growth inhibition of human SW620 cells after 48 hrs by sulforhodamine B assay; type: functional; conditions: SW-620, 48 h; summary of the method: as §2
[1] = Growth inhibition of human […] cells after 48 hrs by sulforhodamine B assay; type: functional; summary of the method: as §1
K562 = assay: Growth inhibition of human K562 cells after 48 hrs by sulforhodamine B assay; type: functional; conditions: K562, 48 h; summary of the method: as §1
HOP-62 = assay: Growth inhibition of human HOP62 cells after 48 hrs by sulforhodamine B assay; type: functional; conditions: HOP-62, 48 h; summary of the method: as §1
NCI-H23 = assay: Growth inhibition of human NCI-H23 cells after 48 hrs by sulforhodamine B assay; type: functional; conditions: NCI-H23, 48 h; summary of the method: as §1
786-0 = assay: Growth inhibition of human 786-0 cells after 48 hrs by sulforhodamine B assay; type: functional; conditions: 786-0, 48 h; summary of the method: as §1
MDA-MB-435 = assay: Growth inhibition of human MDA-MB-435 cells after 48 hrs by sulforhodamine B assay; type: functional; conditions: MDA-MB-435, 48 h; summary of the method: as §1
M14 = assay: Growth inhibition of human M14 cells after 48 hrs by sulforhodamine B assay; type: functional; conditions: M14, 48 h; summary of the method: as §1
UACC-62 = assay: Growth inhibition of human UACC62 cells after 48 hrs by sulforhodamine B assay; type: functional; conditions: UACC-62, 48 h; summary of the method: as §2
A549 = assay: Growth inhibition of human A549 cells after 48 hrs by sulforhodamine B assay; type: functional; conditions: A549, 48 h; summary of the method: as §1
SNB-75 = assay: Growth inhibition of human SNB75 cells after 48 hrs by sulforhodamine B assay; type: functional; conditions: SNB-75, 48 h; summary of the method: as §2
HL-60(TB) = assay: Growth inhibition of human HL-60(TB) cells after 48 hrs by sulforhodamine B assay; type: functional; conditions: HL-60, 48 h
Summary of the method: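 NCI 60-cell-line screen protocol: cells exposed to compound at five 10-fold dilutions from 10^-4 to 10^-8 M for the last 48 h of a 72 h incubation. Sulforhodamine B protein assay estimated viability/growth. GI50 (50% growth inhibition) derived; where not reached or exceeded, reported as greater or less than the highest or lowest concentration tested.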

OVCAR-8 = assay: Growth inhibition of human OVCAR8 cells after 48 hrs by sulforhodamine B assay; type: functional; conditions: OVCAR-8, 48 h; summary of the method: as §1
U-251 = assay: Growth inhibition of human U251 cells after 48 hrs by sulforhodamine B assay; type: functional; conditions: U-251, 48 h; summary of the method: as §2
KM12 = assay: Growth inhibition of human KM12 cells after 48 hrs by sulforhodamine B assay; type: functional; conditions: KM12, 48 h; summary of the method: as §1
MDA-MB-231 = assay: Growth inhibition of human MDA-MB-231 cells after 48 hrs by sulforhodamine B assay; type: functional; conditions: MDA-MB-231, 48 h; summary of the method: as §1
COLO 205 = assay: Growth inhibition of human COLO205 cells after 48 hrs by sulforhodamine B assay; type: functional; conditions: COLO 205, 48 h; summary of the method: as §1
SF-295 = assay: Growth inhibition of human SF295 cells after 48 hrs by sulforhodamine B assay; type: functional; conditions: SF-295, 48 h; summary of the method: as §1
SK-MEL-5 = assay: Growth inhibition of human SK-MEL-5 cells after 48 hrs by sulforhodamine B assay; type: functional; conditions: SK-MEL-5, 48 h; summary of the method: as §1
HT-29 = assay: Growth inhibition of human HT-29 cells after 48 hrs by sulforhodamine B assay; type: functional; conditions: HT-29, 48 h; summary of the method: as §1
PC-3 = assay: Growth inhibition of human PC3 cells after 48 hrs by sulforhodamine B assay; type: functional; conditions: PC-3, 48 h; summary of the method: as §1
DU-145 = assay: Growth inhibition of human DU145 cells after 48 hrs by sulforhodamine B assay; type: functional; conditions: DU-145, 48 h; summary of the method: as §1
SR = assay: Growth inhibition of human SR cells after 48 hrs by sulforhodamine B assay; type: functional; summary of the method: as §2
SF-268 = assay: Growth inhibition of human SF268 cells after 48 hrs by sulforhodamine B assay; type: functional; conditions: SF-268, 48 h; summary of the method: as §1
HCT-15 = assay: Growth inhibition of human HCT15 cells after 48 hrs by sulforhodamine B assay; type: functional; conditions: HCT-15, 48 h; summary of the method: as §1
OVCAR-3 = assay: Growth inhibition of human OVCAR-3 cells after 48 hrs by sulforhodamine B assay; type: functional; conditions: OVCAR-3, 48 h; summary of the method: as §1
NCI-H460 = assay: Growth inhibition of human NCI-H460 cells after 48 hrs by sulforhodamine B assay; type: functional; conditions: NCI-H460, 48 h; summary of the method: as §1
ACHN = assay: Growth inhibition of human ACHN cells after 48 hrs by sulforhodamine B assay; type: functional; summary of the method: as §1
SN12C = assay: Growth inhibition of human SN12C cells after 48 hrs by sulforhodamine B assay; type: functional; summary of the method: as §2
T47D = assay: Growth inhibition of human T47D cells after 48 hrs by sulforhodamine B assay; type: functional; summary of the method: as §2
MT4 = assay: Antiproliferative activity against human MT4 cells assessed as reduction of growth by MTT assay; type: functional, cell-based
Summary of the method: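 MT-4 lymphoblastoid T cells (ATCC) in RPMI 1640 with 10% FCS, penicillin/streptomycin, checked for mycoplasma. 1 × 10⁴ mock-infected cells per well with serial dilutions from a 100 mM DMSO stock. Incubated 4 days at 37 °C, viable cells counted by MTT. IC50 versus untreated controls by linear regression. Mean of three separate experiments.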

LOX IMVI = assay: Growth inhibition of human LOXIMVI cells after 48 hrs by sulforhodamine B assay; type: functional; summary of the method: as §1
BT-549 = assay: Growth inhibition of human BT549 cells after 48 hrs by sulforhodamine B assay; type: functional; conditions: BT-549, 48 h; summary of the method: as §1
CCRF-CEM = assay: Growth inhibition of human CCRF-CEM cells after 48 hrs by sulforhodamine B assay; type: functional; summary of the method: as §1
SNB-19 = assay: Growth inhibition of human SNB19 cells after 48 hrs by sulforhodamine B assay; type: functional; conditions: SNB-19, 48 h; summary of the method: as §2
OVCAR-4 = assay: Growth inhibition of human OVCAR4 cells after 48 hrs by sulforhodamine B assay; type: functional; conditions: OVCAR-4, 48 h; summary of the method: as §1

CCOC(=O)/C(=C/N1CCN(C(=O)c2ccco2)C1=S)C(=O)c1ccccc1
GI50 (SK-MEL-28): 22.2 µM
GI50 (SK-OV-3): 20 µM
GI50 (EKVX): 9.5 µM
GI50 (TK-10): 12.4 µM
GI50 (Malme-3M): 13.3 µM
GI50 (MOLT-4): 19.6 µM
GI50 (CAKI-1): 15.9 µM
GI50 (HOP-92): 23 µM
GI50 (UO-31): 10 µM
GI50 (HCT-116): 8.9 µM
GI50 (NCI-H322M): 14.2 µM
GI50 (SW-620): 7.9 µM
GI50 [1]: 12.4 µM
GI50 (K562): 17.7 µM
GI50 (HOP-62): 17.3 µM
GI50 (NCI-H23): 7.7 µM
GI50 (786-0): 12.9 µM
GI50 (MDA-MB-435): 14.4 µM
GI50 (M14): 8.9 µM
GI50 (UACC-62): 7.6 µM
GI50 (A549): 11.6 µM
GI50 (SNB-75): 46 µM
GI50 (HL-60(TB)): 14.9 µM
GI50 (OVCAR-8): 11.7 µM
GI50 (U-251): 11.5 µM
GI50 (KM12): 10.1 µM
GI50 (MDA-MB-231): 10.8 µM
GI50 (COLO 205): 19.2 µM
GI50 (SF-295): 16.4 µM
GI50 (SK-MEL-5): < 0.005 µM
GI50 (HT-29): 19.2 µM
GI50 (PC-3): 19.4 µM
GI50 (DU-145): 8 µM
GI50 (SR): 2.4 µM
GI50 (SF-268): 7.2 µM
GI50 (HCT-15): 6.3 µM
GI50 (OVCAR-3): 20.2 µM
GI50 (NCI-H460): 4.9 µM
GI50 (ACHN): 8.5 µM
GI50 (SN12C): 8.1 µM
GI50 (T47D): 4.1 µM
IC50 (MT4): 4 µM
GI50 (LOX IMVI): 6.5 µM
GI50 (BT-549): 9 µM
GI50 (CCRF-CEM): 15.6 µM
GI50 (SNB-19): 35.6 µM
GI50 (OVCAR-4): 31 µM
